This is an account of results in ChEMBL document CHEMBL1125907, “Folate analogues. 34. Synthesis and antitumor activity of non-polyglutamylatable inhibitors of dihydrofolate reductase” (J Med Chem, 1991).

Where only a bound is given, the exact number is not on record here.

In assay [1] the test system is CCRF-CEM. Nature of the assay: (§1) Relative activity when compared to the activity of aminopterin in CCRF-CEM Human leukemia cell at a concentration of 50 uM. Type of assay: functional. A digest of the protocol:
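Purified folylpolyglutamate synthetase from CCRF-CEM human leukemia cells; substrate activity measured as [3H]glutamate incorporation with compound up to 200 μM, expressed relative to aminopterin at 50 μM.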

The test system of assay [2] is CCRF-CEM. The description is as §1. Type of assay: functional. A digest of the protocol:
(§2)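 Used purified folylpolyglutamate synthetase (FPGS) isolated from CCRF-CEM human leukemia cells. Each compound was tested as an alternative substrate. Activity was read as [3H]glutamate incorporation and expressed relative to aminopterin as reference substrate at 50 μM. Test compounds were examined at concentrations up to 200 μM.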
The source holds these as a separate data set.

The target of the next assay is T1, Dihydrofolate reductase (Homo sapiens, UniProt P00374).
T1 sequence (P00374 whole entry): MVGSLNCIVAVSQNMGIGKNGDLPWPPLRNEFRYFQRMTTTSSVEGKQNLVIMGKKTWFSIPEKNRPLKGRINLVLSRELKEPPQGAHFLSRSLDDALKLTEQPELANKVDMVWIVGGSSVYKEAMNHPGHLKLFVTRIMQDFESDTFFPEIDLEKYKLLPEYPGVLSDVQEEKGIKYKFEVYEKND
Nature of the assay: Compound was tested for its inhibitory activity on Recombinant Human Dihydrofolate Reductase.

Assay [3] has as its target T2, Folylpolyglutamate synthase, mitochondrial (Homo sapiens, UniProt Q05932).
T2 sequence (Q05932 whole entry): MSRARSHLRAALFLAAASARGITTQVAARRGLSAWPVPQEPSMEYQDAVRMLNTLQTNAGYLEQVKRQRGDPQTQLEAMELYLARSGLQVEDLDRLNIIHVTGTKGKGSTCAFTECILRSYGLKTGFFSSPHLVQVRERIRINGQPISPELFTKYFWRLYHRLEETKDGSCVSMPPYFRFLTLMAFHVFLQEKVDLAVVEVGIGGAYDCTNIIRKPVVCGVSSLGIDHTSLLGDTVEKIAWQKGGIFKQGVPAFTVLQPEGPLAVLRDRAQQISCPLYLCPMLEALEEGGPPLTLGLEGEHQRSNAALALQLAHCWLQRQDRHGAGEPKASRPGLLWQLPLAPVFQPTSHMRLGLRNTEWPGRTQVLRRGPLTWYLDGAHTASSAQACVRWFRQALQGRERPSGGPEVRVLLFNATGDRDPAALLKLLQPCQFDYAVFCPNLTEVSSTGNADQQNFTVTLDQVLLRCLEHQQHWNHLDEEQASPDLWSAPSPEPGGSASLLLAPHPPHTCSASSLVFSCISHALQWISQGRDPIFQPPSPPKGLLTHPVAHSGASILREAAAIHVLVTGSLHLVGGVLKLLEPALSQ
Nature of the assay: Compound was evaluated for the inhibition of Folyl-polyglutamate synthase in CCRF-CEM Human leukemia cell. A digest of the protocol:
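Purified folylpolyglutamate synthetase from CCRF-CEM human leukemia cells, with 50 µM aminopterin as substrate. Increasing amounts of test compound were added to the assay mixture. Activity was read as [3H]glutamate incorporation, and inhibition was expressed as IC50.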

The test system of another assay is Manca. Nature of the assay: Compound was tested for its inhibitory activity manca tumor cell growth. The settings on record: Homo sapiens. In kind it is functional, cell-based.
The test system of assay [4] is CCRF-CEM. Nature of the assay: Relative activity when compared to the activity of aminopterin in CCRF-CEM Human leukemia cell at a concentration of 200 uM. In kind it is functional. A digest of the protocol:
as §2

For assay [5], the system named is H35R0.3. Nature of the assay: Compound was tested for its inhibitory activity in tumor cell growth in H35 hepatoma cells. Type of assay: functional, cell-based. The settings on record: Rattus norvegicus.
Assay [6] relates to H35R0.3. Nature of the assay: Compound was tested for its inhibitory activity in tumor cell growth in H35R cells. In kind it is functional, cell-based. The following applies: Rattus norvegicus.
The test system of assay [7] is H35R0.3. Nature of the assay: Compound was tested for growth inhibition of H35 Hepatoma cells. The following applies: Rattus norvegicus. Type of assay: functional, cell-based. The method in brief:
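H35 hepatoma cells grown 24 h, then exposed to compound for a 6-h pulse (24–30 h); growth read as cell counts after 72 h in culture medium.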

The test system of assay [8] is H35R0.3. Nature of the assay: Compound was tested for inhibition of folinic acid transport in H35 Hepatoma cells. The following applies: Rattus norvegicus. In kind it is functional, cell-based.
Assay [9] deals with CCRF-CEM. Nature of the assay: Compound was tested for its inhibitory activity in tumor cell growth in CCRF-CEM in human. Type of assay: functional, cell-based.
In assay [10] the test system is H35R0.3. Nature of the assay: Compound was tested for inhibition of folinic acid transport in H35 Hepatoma cells; No Inhibition at 50 uM. Type of assay: functional, cell-based, Rattus norvegicus.

In the case of `Nc1nc(N)c2nc(CNc3ccc(C(=O)N[C@@H](CCC(=O)O)C(=O)O)cc3)cnc2n1` [AMINOPTERIN], the Relative activity in the assay with CCRF-CEM [1] amounted to 100.
A word on the IC50: it is the concentration that gives 50% inhibition. For `Nc1nc(N)c2nc(CCc3ccc(C(=O)NC(C(=O)O)C(O)CC(=O)O)cc3)cnc2n1` (stereo not drawn), the Relative activity in the assay with CCRF-CEM [2] is less than 3. Also, the half-maximal inhibitory concentration (IC50) was 5.9 nM at Dihydrofolate reductase, more than 50000 nM in assay [3] and 29 nM in the assay with Manca.
As to `Nc1nc(N)c2nc(CCc3ccc(C(=O)N[C@@H](CCC(=O)O)C(=O)O)cc3)cnc2n1`, the Relative activity in the assay with CCRF-CEM [2] is listed as 60. Further, the IC50 on Dihydrofolate reductase came out at 4.1 nM.
Molecule `C=C(CC(NC(=O)c1ccc(C(CC)Cc2cnc3nc(N)nc(N)c3n2)cc1)C(=O)O)C(=O)O` (stereo not drawn) registered a Relative activity in the assay with CCRF-CEM [4] of less than 1. Besides, the IC50 on Dihydrofolate reductase amounted to 5.8 nM; in assay [3] it was 118000 nM; in the assay on H35R0.3 [5] it was 6.3 nM; with H35R0.3 [6], 14000 nM; in the assay on H35R0.3 [7] it was 14000 nM; with H35R0.3 [8], 1500 nM. In addition, the IC50 with Manca was found to be 3.8 nM; in the assay with CCRF-CEM [9] it was 7.4 nM.
`CN(Cc1cnc2nc(N)nc(N)c2n1)c1ccc(C(=O)NC(C(=O)O)C(O)CC(=O)O)cc1` (stereo not drawn) gave a Relative activity in the assay on CCRF-CEM [2] of less than 3. Moreover, the concentration for half-maximal inhibition (IC50) is 5.3 nM at Dihydrofolate reductase; more than 200000 nM in assay [3]; 85 nM in the assay on H35R0.3 [5]; 5600 nM in the assay on H35R0.3 [6]; “No inhibition” with H35R0.3 [10]; 48 nM in the assay with Manca.
In turn, `C=C(CC(NC(=O)c1ccc(N(C)Cc2cnc3nc(N)nc(N)c3n2)cc1)C(=O)O)C(=O)O` (stereo not drawn) came in with a Relative activity in the assay on CCRF-CEM [4] of less than 1. For the same molecule, the half-maximal inhibitory concentration (IC50) was 6.4 nM at Dihydrofolate reductase; more than 200000 nM in assay [3]; 16 nM in the assay on H35R0.3 [5]; 21000 nM in the assay with H35R0.3 [6]; 3900 nM with H35R0.3 [7]; 7000 nM in the assay on H35R0.3 [8]. The IC50 was 26 nM in the assay on Manca and 30 nM with CCRF-CEM [9].
In turn, `C=C(CC(NC(=O)c1ccc(CCc2cnc3nc(N)nc(N)c3n2)cc1)C(=O)O)C(=O)O` (stereo not drawn) showed a Relative activity in the assay with CCRF-CEM [4] of less than 2. Moreover, the IC50 was 8.8 nM at Dihydrofolate reductase; more than 200000 nM in assay [3]; 39 nM with H35R0.3 [5]; 18400 nM with H35R0.3 [6]; more than 20000 nM in the assay on H35R0.3 [7]; 5500 nM in the assay on H35R0.3 [8]. The IC50 with Manca was 9.9 nM; with CCRF-CEM [9], 13 nM.
As for `CN(Cc1cnc2nc(N)nc(N)c2n1)c1ccc(C(=O)N[C@@H](CCC(=O)O)C(=O)O)cc1` [METHOTREXATE], the figures for the IC50 in the assay on H35R0.3 [7] and with H35R0.3 [8] were 85 nM and 18000 nM, respectively.
